Results from the RNAGym collection of RNA variant scans (doi:10.1126/science.aae0568).
Fewer inactive variants are shown than the library holds.

B1: tRNA (parent)
chain: GUUCCGUUGGCGUAAUGGUAACGCGUCUCCCUCCUAAGGAGAAGACUGCGGGUUCGAGUCCCGUACGGAACG

Variants of: B1
Assay: yeast fitness relative to wild type (ratio to wild type); higher = fitter; tRNA-Arg(CCU), competitive growth, 37 C, YPD
Outline: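 Start and end populations of a pooled competition were compared by 100-nucleotide paired-end sequencing of gene amplicons. The Saccharomyces cerevisiae strains carried tRNA-Arg(CCU) gene variants at the native genomic locus, synthesised with a 3% per-site mutation rate at 69 sites, and competed in YPD at 37°C for 24 hours in six parallel replicates. Darwinian fitness relative to wild type was based on the change in genotype frequencies. Genotypes required ≥ 100 starting reads, and estimates < 0.5 were set to 0.5.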
With GUUCCGUUGGCGUAAUGGUAACGCGUCUAGCUCCUAAUGAGAAGACUGCGGGUUCGAGUCCCGUACGGAACG [C29A C30G G38U] the yeast fitness was no more than 0.5.
For GUUCCGUUGGCGUAAUGGUAACGCGUCUACCUCCUAAGGAGAAGACCGCGGGUUCGAGUCCCGUACGGAACG [C29A U47C], the yeast fitness was 0.713.
GUUCCGUUGGCGUAAUGGUAACGCGUCUGCCUCCUAAGGAGAAGACUGCGGGUUCGAGUCCCGUACGGAACG [C29G] gave a yeast fitness of 0.686.
With GUUCCGUUGGCGUAAUGGUAACGCGUCUACCUCCUAAGGAGAAGACUGCGGGUUCGAGUACCGUACGGAACG [C29A C60A] the yeast fitness was 0.616.
For GUUCCGUUGGCGUAAUGGUAACGCGUCUAUCUGCUAAGGAGAAGAUUGCGGGUUCGAGUCCCGUACGGAACG [C29A C30U C33G C46U], the yeast fitness was no more than 0.5.
Variant GUUCCGUUGGCGUAAUGGUAACGCGUCUAUCUCCUAAGGAGAAGACUACAGGUUCGAGUCCCGUACGGAACG [C29A C30U G48A G50A] has a yeast fitness of no more than 0.5.
GUUCCGUUGGCGUAAUGGUAACGCGUCUAACUCCUAAGGAGAAGACUGCAGGUUCGAGUCCCGUACGGAACG [C29A C30A G50A] gave a yeast fitness of no more than 0.5.
For GUUCCGUUGGCGUAAUGGUAACGCGUCUACCUCCUAAGGAGAAGACUGCCGGUUCGAGUCCCGCACGGAACG [C29A G50C U64C], the yeast fitness was no more than 0.5.
With GUUCCGUUGGCGUAAUGGUAACGCGUCUACCUCCUAAGGAGAAGACUGAGGGUUCGAGUCCAGUAUGGAACG [C29A C49A C62A C66U] the yeast fitness was no more than 0.5.
GUUCCGUUGGCGUAAUGGUAACGCGUCUACCUCCUAAGGAGAAGACUGCGGGUUCGGGUCCCGAACGGAACG [C29A A57G U64A] showed a yeast fitness of no more than 0.5.
Variant GUUCCGUUGGCGUAAUGGUAACGCGUCUACCUCCUAAGGAGAAGACCGCCGGUUCGCGUCCCGUACGGAACG [C29A U47C G50C A57C] has a yeast fitness of 0.582.
GUUCCGUUGGCGUAAUGGUAACGCGUCUACCUCGUGAGGCGAAGACAGCGGGUUCGAGUCCCGCACGGAACG [C29A C34G A36G A40C U47A U64C] showed a yeast fitness of no more than 0.5.
For GUUCCGUUGGCGUAAUGGUAACGCGUCUACCUGCUAAGGAGAAGACUGCGGGUUCGAGUCCCGUACGGAGCG [C29A C33G A70G], the yeast fitness was no more than 0.5.
In the case of GUUCCGUUGGCGUAAUGGUAACGCGUCUACCCCCUAAGGAGUAGACUGCGGGUUCGAGUCCCGUACGGUACG [C29A U32C A42U A69U], the yeast fitness is reported as no more than 0.5.
In the case of GUUCCGUUGGCGUAAUGGUAACGCGUCUACCUCGUAAGGAGAAGACUGCGGGUUCGAGUCCCGUACGGAACG [C29A C34G], the yeast fitness is reported as no more than 0.5.
Work on GUUCCGUUGGCGUAAUGGUAACGCGUCUACCUCCUAAGGAGAAGACUACGGGUUCGAGUCCCGUAUGGAACG [C29A G48A C66U] yielded a yeast fitness of no more than 0.5.
Work on GUUCCGUUGGCGUAAUGGUAACGCGUCUACCUCCUAAGGAGAAGACUGCAGGUUCGAGUCCCGUACGGAACG [C29A G50A] yielded a yeast fitness of 0.678.
GUUCCGUUGGCGUAAUGGUAACGCGUCUACCUCCUAAGGAGAAGACUGCGGGUUCGAGUCCCGUACGGCACG [C29A A69C] showed a yeast fitness of 0.679.
For GUUCCGUUGGCGUAAUGGUAACGCGUCUACCUCCUAAGGAGAAGACUGCGGGUUCGAGUCCCGUACGGUACG [C29A A69U], the yeast fitness was 0.756.
With GUUCCGUUGGCGUAAUGGUAACGCGUCUACCUCCUAAGGAGAAGACUGCGGGUUCGAAUCGCGUACGGAUCG [C29A G58A C61G A70U] the yeast fitness was 0.642.
GUUCCGUUGGCGUAAUGGUAACGCGUCUACCUCCUAAGGAGAAGCUUGCGAGUUCAAGUCCCGUACGGAACG [C29A A45C C46U G51A G56A] showed a yeast fitness of no more than 0.5.
GUUCCGUUGGCGUAAUGGUAACGCGUCUACCUCCUAAGGAAACGACUGCGGGUUCGAGUCCCGUACGGCACG [C29A G41A A43C A69C] gave a yeast fitness of no more than 0.5.
In the case of GUUCCGUUGGCGUAAUGGUAACGCGUCUACCUCCUAAGGAGAAGACUGGGGGUUUGAGUCCCGUACGGAACG [C29A C49G C55U], the yeast fitness is reported as no more than 0.5.
GUUCCGUUGGCGUAAUGGUAACGCGUCUACCUCCUAAGGAGAAGACUGCGGGUUCGAGUCCUGUACGGAACG [C29A C62U] showed a yeast fitness of 0.723.
GUUCCGUUGGCGUAAUGGUAACGCGUCUACCUCCUAAGGAGAAAACUGCGGGUUCGAGUCCCGUACGGAGCG [C29A G44A A70G] gave a yeast fitness of 0.804.
GUUCCGUUGGCGUAAUGGUAACGCGUCUACCUCCUAAGGAGUAGACUGCGGGUUCGAGUCCCGUACGGAACG [C29A A42U] gave a yeast fitness of 0.632.
Variant GUUCCGUUGGCGUAAUGGUAACGCGUCUACCUCCUAAGGAGAAGACUGCGGGUUCCGGUCCCGUACGUAACG [C29A G56C A57G G68U] has a yeast fitness of no more than 0.5.
For GUUCCGUUGGCGUAAUGGUAACGCGUCUACCUCCUAAGGAGAAGACUGAGGGUUCGAGUCCCGUACGGAGCG [C29A C49A A70G], the yeast fitness was no more than 0.5.
Variant GUUCCGUUGGCGUAAUGGUAACGCGUCUACCUCCUAAGGAGAAGAUUGCGGGUUCGAGUCCCGUACGGAACG [C29A C46U] has a yeast fitness of 0.724.
GUUCCGUUGGCGUAAUGGUAACGCGUCUACCUCCCAAGGAGAAGCCUGUGGGUUCGAGUCCCGUACGGAACG [C29A U35C A45C C49U] gave a yeast fitness of no more than 0.5.
GUUCCGUUGGCGUAAUGGUAACGCGUCUACCUCUUUAGGAGAAGACUGCGGGUUCGAGUCCCGUACGGAACG [C29A C34U A36U] showed a yeast fitness of 0.568.
Work on GUUCCGUUGGCGUAAUGGUAACGCGUCUACCUCCUAAGGAGAAGAGUGCGGGUUCGAGUCCCGUGCGGAUCG [C29A C46G A65G A70U] yielded a yeast fitness of no more than 0.5.
Variant GUUCCGUUGGCGUAAUGGUAACGCGUCUACCUUCUAAGGAGAAGACUGCGGGUUCGAGUCCCGUACAGAACG [C29A C33U G67A] has a yeast fitness of no more than 0.5.
In the case of GUUCCGUUGGCGUAAUGGUAACGCGUCUACCUCCUAAGGAGAAGACUGCGGGUUCGAGUCCCGUGCGGAACG [C29A A65G], the yeast fitness is reported as 0.667.
Variant GUUCCGUUGGCGUAAUGGUAACGCGUCUACCUCCUAAGGAGAAGACUGCGGGUUCGAGUCCCGUUCGGAACG [C29A A65U] has a yeast fitness of 0.626.
In the case of GUUCCGUUGGCGUAAUGGUAACGCGUCUACCUUCUAAGGAGAAGACAGCGGGUUCGUGUCCCGUACGGAACG [C29A C33U U47A A57U], the yeast fitness is reported as no more than 0.5.
Work on GUUCCGUUGGCGUAAUGGUAACGCGUCUACCUCCUAAGGAAACGACUGUGGGUUCGAGUCCCGUACGGAACG [C29A G41A A43C C49U] yielded a yeast fitness of no more than 0.5.
GUUCCGUUGGCGUAAUGGUAACGCGUCUACCUCCUAAGGAGAAGAAUGCGGGUUAGGGUCCCGUACGGAACG [C29A C46A C55A A57G] gave a yeast fitness of no more than 0.5.
